Only some compounds are listed: those with a hit (about 2.2% of all), similar ones and a draw of the others.
ERp5 block: blocks human ERp5 reductase activity on insulin. ERp5 insulin aggregation, absorbance 650 nm, 90 min. 0.05% of 350,000 active. inhibition, % at 9.99 µM;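 active = mean replicate inhibition above about 25%, with every replicate also reaching it, limit read from the data, passing the limit was not always enough; inconclusive = only one of those two criteria met; inactive = neither criterion met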
Target sequence (Q15084 whole entry, looked up): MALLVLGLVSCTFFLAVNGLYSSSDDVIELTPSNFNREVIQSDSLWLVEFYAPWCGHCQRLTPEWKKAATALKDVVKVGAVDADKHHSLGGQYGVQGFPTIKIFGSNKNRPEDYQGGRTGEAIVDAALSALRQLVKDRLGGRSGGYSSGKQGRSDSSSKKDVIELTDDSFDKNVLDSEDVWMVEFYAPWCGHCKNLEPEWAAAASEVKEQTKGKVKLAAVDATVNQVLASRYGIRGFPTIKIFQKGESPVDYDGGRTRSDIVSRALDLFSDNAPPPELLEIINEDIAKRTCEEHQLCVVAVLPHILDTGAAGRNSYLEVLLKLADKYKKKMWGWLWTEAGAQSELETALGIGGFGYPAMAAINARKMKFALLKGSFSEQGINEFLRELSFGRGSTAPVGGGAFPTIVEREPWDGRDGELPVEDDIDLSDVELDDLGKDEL
PvdQ acylase: P. aeruginosa PvdQ acylase inhibition | AID 488965 | purified PvdQ acylase, fluorescence plate reader | 0.063% of 340,000 active | inhibition, % at 10 µM; in the data active = inhibition above about 30%, passing the limit was not always enough; inconclusive = no clear call, values can overlap the other calls;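 note: 0% = vehicle neutral wells and 100% = reference inhibitor wells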
PDI turbidity: blocks human protein disulfide isomerase activity; P07237; PDI insulin aggregation turbidity, A650, 90 min; inhibition, % at 10 µM; 0.052% of 350,000 active; AID 588391;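 active = mean inhibition across replicates of 30% or more, whatever share of single replicates reach that level; inconclusive = mean inhibition below 30% while every single replicate reaches 30%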
FN deposit inh: fibronectin deposition inhibition; AH1F fibroblasts, Alexa488-fibronectin deposition fluorescence, overnight; inhibition, % at 12.6 µM; 0.086% of 350,000 active;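 active = mean inhibition across replicates of 30% or more, regardless of how many single replicates reach that level; inconclusive = mean under 30% yet at least half of replicates reach 30%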;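 note: positive control wells lacked labelled fibronectin entirely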
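Test system: AH1F fibroblast monolayer depositing Alexa488-labelled fibronectin into matrix. Input: 10000 cells per well. Technique: fluorescence, ex 485 nm, em 525 nm. Buffer or medium: DMEM plus 2% serum, read in PBS. Timing: 1 h cell adhesion before compound, then overnight fibronectin incubation. Compound: single dose, pinned. Read-out basis: inhibition from reduced deposited-fibronectin fluorescence.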
HIV Env fusion: inhibitors of HIV Env-mediated cell fusion; HeLa-JRFL Env/CEM21 cell fusion, luciferase; inhibition, % at 12.3 µM; 1.1% of 360,000 active;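 active = mean replicate inhibition score of at least 50 and every replicate individually at or above 50; inconclusive = only one of the two criteria met; inactive = mean below 50 and not all replicates reaching 50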;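 note: 0% = plate neutral controls and 100% = maraviroc near 300 nM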
Ecoli rRNA inh: selective bacterial rRNA inhibition in E. coli; GFP signal change (wild-type ribosome), % (test concentration not listed); E. coli WT GFP vs humanized-ribosome RFP mutants, fluorescence, 24 h; active compounds read low; DMSO median 0, no signal -100; AID 720706; 1.6% of 350,000 active;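 active = significant combined selectivity score with lowered wild-type GFP, culture density cut under 30%, mutant RFP and density less affected; inactive = any of these conditions unmet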
* = called active by the depositor; ? = inconclusive; . = no result shown; ! = not active in a repeat; [ ] = dose if it differs, or a comment.

SMILES	ERp5 block	PvdQ acylase	PDI turbidity	FN deposit inh	HIV Env fusion	Ecoli rRNA inh
Cc1cccc(S(=O)(=O)N2[C@@H]3c4ccc(-c5cccc(F)c5)c(=O)n4C[C@H]2[C@H](CO)[C@H]3C(=O)O)c1	4	.	.	.	.	-1
CCC1CN1P(=O)(N1CCCC1)N1CC1CC (stereo unspecified)	-1	-14	3	-3	59*	15
COc1cc2c3c(c1OC)-c1cc(O)ccc1CC3NCC2 (stereo unspecified)	.	-6	11	.	.	.
COc1cc(O)c2c(c1)/C=C/C[C@H](O)[C@H](O)C(=O)CCC[C@H](C)OC2=O	2	.	.	3	12	-25*
CC[N+](C)(CC)CCCCOc1ccc2c(c1)C(=O)c1cc(OCCCC[N+](C)(CC)CC)ccc1-2	.	-6	-4	-2	0	-53*
C#CCN(C)[C@H](C)Cc1ccccc1	3	-3	-5	-5	.	10
COC(=O)[C@@H]1[C@@H](CO)[C@@H]2Cn3c(ccc(-c4ccccc4F)c3=O)[C@H]1N2CC1CCCC1	8	.	.	.	7[16.7 µM]	-7
NC1=C([N+](=O)[O-])C(c2ccc3c(c2)OCO3)c2c(c3ccccc3oc2=O)O1 (stereo unspecified)	-5	.	.	-8	3	-29*
C[C@H](CO)N1C[C@H](C)[C@@H](CN(C)C(=O)Oc2ccc3ccccc3c2)OCc2cn(nn2)CCCC1=O	54*!	.	-2	4	-14[16.7 µM]	4
C=CCN1[C@@H]2CN(C(C)=O)C[C@H]1C2c1ccc(Br)cc1 (stereo partly specified)	.	.	.	4	.	-3
CC(=O)OCC12CC(OC(=O)CC(C)C)C(C)=CC1OC1C(O)C(OC(C)=O)C2(C)C12CO2 (stereo unspecified)	3	-17	0	9	67*	14
O=c1c2ccccc2nc(/C=C/c2ccccc2)n1-c1ccccc1O	-2	-1	-11	.	20	-26
CCCN1[C@@H]2Cn3c(cccc3=O)[C@H]1[C@@H](C(=O)N(C)C)[C@@H]2CO	4	.	.	.	-21[16.7 µM]	1
CCc1ccc(CNCCc2c[nH]c3ccccc23)cc1	-1	-12	6	3	78*	-11
CN1C2CCC1/C(=C/c1ccccn1)C(=O)/C2=C\c1ccccn1	5	1	-4	29	60*	-21
Cc1ccccc1-n1c(O)c(/C=C2/C(c3ccccc3)=Nc3ccccc32)c(=O)[nH]c1=O	9	3	14	6	25	-27
CC12CCC3C(CCC4(O)CC(O)CCC34C=NO)C1(O)CCC2C1=COC(=O)C1 (stereo unspecified)	2	-4	-3	10	105*	.
COc1ccc(OC(=O)N(C)C[C@@H]2OCc3ccccc3-c3c(n(C)c4ccccc34)C(=O)N([C@H](C)CO)C[C@@H]2C)cc1	-3	.	0	11	69*	4
O=[N+]([O-])c1ccc(N2CC2)c([N+](=O)[O-])c1	-2	-4	-1	-8	.	-16*
Cc1cc(OCC(=O)NCc2ccc(S(N)(=O)=O)cc2)c2c3c(c(=O)oc2c1)CCC3	28*	6	1	-7	-5	-1
CC(Cc1ccccc1Sc1ccccc1O)N(C)C (stereo unspecified)	.	11	38*	.	.	.
CN(C)C(=O)[C@H]1[C@H](CO)[C@H]2Cn3c(cccc3=O)[C@@H]1N2CC1CC1	-2	.	.	.	.	4
CCC(=O)N1[C@@H]2Cn3c(ccc(C4=CCCC4)c3=O)[C@H]1[C@@H](C(=O)OC)[C@@H]2CO	-6	.	.	-1	.	3
CCN(CCNc1ccc([N+](=O)[O-])c2cccnc12)S(=O)(=O)c1ccc(Cl)cc1	.	-12	-8	0	81*	.
Cc1cccc(-n2c(O)c(/C=C3/C(c4ccccc4)=Nc4ccccc43)c(=O)[nH]c2=O)c1	-4	-7	1	8	92*	1
SMILES	ERp5 block	PvdQ acylase	PDI turbidity	FN deposit inh	HIV Env fusion	Ecoli rRNA inh
CC(C)(C)C(=O)OC[N+](C)(C)CCOC(=O)C(O)(c1ccccc1)C1CCCC1 (stereo unspecified)	2	2	3	-4	3	9
CN1[C@@H]2CN(S(C)(=O)=O)C[C@H]1C2c1ccc(Br)cc1 (stereo partly specified)	.	.	.	-1	.	2
CC1CC(C)CC(C)C(O)C(C#N)=CC=CCC(C2CCCC2C(=O)O)OC(=O)CC(O)C(C)C1 (stereo unspecified)	5	-10	-31	5	71*	-49
CS(=O)(=O)N1C[C@@H]2N[C@H](C1)C2c1ccccc1 (stereo partly specified)	.	.	.	-4	.	0
COC(=O)[C@H]1[C@H](CO)[C@H]2Cn3c(ccc(C4=CCCCC4)c3=O)[C@@H]1N2C(=O)CC1CC1	7	.	.	.	.	0
CCn1c(C)c(C(=O)O)c2cc(OC)ccc21	.	-14	-4	.	.	.
Oc1ccccc1CN(CCc1ccccc1)Cc1ccccc1	2	-12	-2	-9	-6	-26*
CCCCN=C[C@]12CCC(O)CC1(O)CCC1[C@@H]2CC[C@]2(C)[C@H](C3C=CC(=O)O3)CCC12O (stereo partly specified)	1	-1	1	-14	82*	0
Cc1c(C(c2ccc(O)cc2)c2c(O)c3ccccc3oc2=O)c(=O)n(-c2ccccc2)n1C (stereo unspecified)	2	2	3	2	-11	-14*
O=C(CSC1c2ccccc2-c2ccccc21)N/N=C/c1ccc(C(=O)O)cc1	0	-15	-6	-13	-37	2
Cn1ncnc2c(=O)n(C)c(=O)nc1-2	.	8	175*	.	.	.
C=CCN1[C@@H]2CN(CC(F)(F)F)C[C@H]1C2c1ccc(Br)cc1 (stereo partly specified)	.	.	.	-5	.	-5
CC(C)(C)n1nnnc1C(C1CC1)N1CCC2(CC1)C(=O)NCN2c1ccccc1 (stereo unspecified)	2	.	.	-15	4	-16*
COC(=O)[C@H]1[C@H](CO)[C@H]2Cn3c(ccc(C4=CCCCC4)c3=O)[C@@H]1N2Cc1ccccn1	-1	.	.	.	.	-2
Clc1ccccc1CN1CCN(c2ccccc2Cl)CC1	-1	8	-3	.	.	-42*
CC(C)NC(=O)N1C[C@@H]2C(c3ccc(Br)cc3)[C@H](C1)N2C (stereo partly specified)	.	.	.	1	.	0
Oc1ccc2c3c1OC1c4oc5ccccc5c4C[C@@]4(O)[C@@H](C2)N(CC2CC2)CC[C@]314 (stereo partly specified)	7	2	1	.	.	-20*
O=C(CSC1c2ccccc2-c2ccccc21)N/N=C/c1ccccc1O	.	-1	6	.	61*	.

High-throughput results deposited in PubChem BioAssay by Broad Institute.
